Converted amounts (≈) assume the structure as drawn. “And” between values parts separate entries of the source, which are not always exact repeats. Equal entries are not always repeated. Where two headings read alike, the source gives them in different places.
What was measured:
Candida krusei = test: In vitro susceptibility testing; type: cell-based
In short: (§1)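 Inoculum prepared per CLSI M27-A3. Plates incubated at 37°C with 5% CO2 for 24 to 96 h. MIC was the lowest concentration inhibiting 50% of growth versus the drug-free control. Minimum fungicidal concentration was also measured: serial dilutions from wells were plated on YPD agar, and MFC was the lowest concentration yielding three or fewer colonies (99% of inoculum killed).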

Cryptococcus neoformans = test: In vitro susceptibility testing; type: cell-based
C. neoformans [1] = test: Transmission electron microscopy, intracellular vesicles; type: cell-based; details: 4 µg/ml, 6 h
[2] = system: sphingolipids of C. neoformans; test: Sphingolipid profiling by TLC and LC-MS; type: cell-based
C. neoformans [3] = test: Mouse model of cryptococcosis, intravenous infection; type: in vivo, mouse (CBA/J); details: 1.2 mg/kg/day i.p.; 8 mice per group; vehicle 7.0 ± 1.1
[4] = system: S. cerevisiae deletion mutants; type: cell-based, Saccharomyces cerevisiae
Pneumocystis jirovecii = test: In vitro testing against Pneumocystis, inhibition of ATP; type: cell-based; details: read-out: IC50 (percentage inhibition of ATP)
[5] = system: GlcCer synthesis in J774.16 cells; test: Labeling of mammalian cells with [3H]palmitate, TLC of GlcCer; type: cell-based, murine; details: [3H]palmitate labeling, 6 h
In short: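 J774.16 macrophages (5 × 10^6 cells/ml) adhered for 14 h in six-well plates. They were exposed for 4 h to test compound at the concentrations used for the fungal labeling, then given 30 µCi/ml [3H]palmitic acid for a further 2 h.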

[6] = system: intracellular C. neoformans; test: Intracellular effect in J774.16 macrophages; type: cell-based; details: 0.25, 1 or 4 µg/ml; dose dependent, 12 and 24 h
In short: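 J774.16 macrophages were co-incubated 1:1 with C. neoformans for 2 h, with complement and anti-capsular MAb 18B7 as opsonins. Wells were washed to remove extracellular yeast, then fresh DMEM with varying test compound concentrations was added, at 37°C, 5% CO2. Macrophages were lysed and plated for intracellular CFU.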

[7] = Pharmacokinetics of BHBM in mice; type: in vivo, mouse (C3H/HeN); details: for half-life: C3H/HeN, mouse, plasma, ip, IS/IN mice
In short: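 Test compound was dissolved at 10 mg/ml (stock) in cremophor-ethanol 1:1 and diluted in PBS to 200 or 400 µg/ml. C3H/HeN mice (n = 3), either healthy or immunocompromised and P. murina-infected, received 0.8 or 1.6 mg/kg i.v. (tail vein) or i.p. in 100 µl. Blood was taken into K2EDTA predose and at 0.5, 1, 2, 4, 8, 12 and 24 h, and plasma stored at −80°C. t1/2 = 0.693/λz.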

[8] = In vivo toxicity, blood work; parameters: species or system mouse (CBA/J)
In short: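 Female CBA/J mice, 4 weeks old: five received 1.2 mg/kg/day test compound for 60 days, and three controls received a daily solvent injection. On day 60, blood was collected into one K2EDTA tube and one plain tube allowed to clot.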

Cryptococcus gattii = test: In vitro susceptibility testing; type: cell-based
In short: as §1

[9] = system: various Cryptococcus species; test: MIC; type: cell-based
In short: as §1

[10] = TLC, confirmed by mass spectrometry

Question: What does the source list for `Cc1ccccc1C(=O)NN=Cc1ccc(O)c(Br)c1` [BHBM, N′-(3-bromo-4-hydroxybenzylidene)-2-methylbenzohydrazide]?
Answer: MIC range (Candida krusei; ATCC 6258 (MDPL strain)): 16 mg/L (≈ 48 µM); MIC range (Candida krusei; MDPL strain (1)): 32 mg/L (≈ 96 µM); MIC range (Candida krusei; QC FTL strains): 8 mg/L (≈ 24 µM); MIC range (Cryptococcus neoformans): 0.5−2 µg/ml and 1−2 µg/ml; MIC range (Cryptococcus neoformans; FTL strains (13)): 0.25−8 µg/ml; volume occupied by the intracellular vesicles (C. neoformans [1]; P <0.05): significant increase; numbers of vesicles per square micrometer of cell surface area (C. neoformans [1]; untreated 0.33 ± 0.36): 0.84 ± 0.58; levels of C18 hydroxyceramide and its desaturated and methylated forms ([2]; LC-MS, D0 data not shown): decreased; GlcCer levels [2, 10]: decrease; dihydroceramide, sphingosine, and sphingosine-1-phosphate [2, 10]: increased; survival, days postinfection (C. neoformans [3]): 11.1 ± 3.7 days; resistance of Δsla2 mutant [4]: not resistant; growth of Δapl5, Δcos111, Δmkk1, Δste2 mutants compared with parent strain ([4]; BHBM in the range of 11 to 92 µg/ml, 24 h, 30°C): increased resistance; IC50 (Pneumocystis jirovecii; 24 h): 0.912 mg/L (≈ 2.74 µM); IC50 (Pneumocystis jirovecii; 48 h): 0.159 mg/L (≈ 0.477 µM); IC50 (Pneumocystis jirovecii; 72 h): 0.074 mg/L (≈ 0.222 µM); IC50 (Pneumocystis jirovecii; 96 h): 0.072 mg/L (≈ 0.216 µM); synthesis of mammalian GlcCer or other sphingolipids [5]: no significant changes; intracellular replication of C. neoformans inside macrophages (CFU) [6]: significantly decreased; half-life ([7]; 0.8 mg/kg, T1/2, IP 0.8 mg/kg (low dose)): 47.4 min; half-life ([7]; 1.6 mg/kg, T1/2, IP 1.6 mg/kg (high dose)): 50.4 min; distribution to brain tissue ([7]; upon administration, data not shown): readily found in brain tissue; all other blood parameters for liver and kidney function ([8]; after 60 days of treatment): normal; liver aspartate aminotransferase (AST) ([8]; after 60 days of treatment, 1.2 mg/kg/day, untreated 50 ± 9): 125 ± 75 U/liter; tolerability in animals ([8]; mouse, in vivo): well tolerated; MIC range (Cryptococcus gattii; FTL strains (10)): 0.5−2 µg/ml; MIC range (Cryptococcus gattii; MDPL strains (3)): 0.5−1 µg/ml; MIC [9]: 0.25 to 8 mg/L (≈ 0.75 to 24 µM)

From publication PMC4479701 (mBio, 2015)
